From ChEMBL document CHEMBL3525963, “Tissue distribution and elimination of [14C]apixaban in rats” (Drug Metab Dispos, 2011) come the findings set out here.

What all share (settings): in vivo
The nature of data set [1]: Drug metabolism in Sprague-Dawley rat milk assessed as apixaban level at 5 mg/kg, po after 1 to 24 hrs by HPLC method. Format: ADME, organism-based. On the set-up: dose 5 mg/kg, dosed compound name [14C]-apixaban, route oral. In short, it runs like this: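 After a 5 mg/kg oral dose, samples were radioprofiled by HPLC. The column was C18 with a 0.4% formic acid (pH 3.2)/acetonitrile gradient at 0.7 mL/min. Fractions were collected every 0.25 min and counted for radioactivity. Peaks were identified by ESI LC/MS/MS against synthetic standards. Milk was taken at 1, 6, 12 and 24 h.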

The subject of data set [2] is Brain. The data set is described as follows: Biodistribution in pregnant Sprague-Dawley rat brain at 5 mg/kg, po administered as single dose measured after 4 hrs. Format: ADME, organism-based. More on the design: dose 5 mg/kg, dosed compound name [14C]-apixaban, route oral.
For data set [3], the system named is Rattus norvegicus. Put plainly: Biodistribution in male Sprague-Dawley rat kidney cortex at 5 mg/kg, po administered as single dose measured after 0.5 hrs. On the set-up: dose 5 mg/kg, dosed compound name [14C]-apixaban, route oral. It is filed as ADME, organism-based.
Data set [4] relates to Brain. Put plainly: Biodistribution in female Sprague-Dawley rat brain at 5 mg/kg, po administered as single dose measured after 4 hrs. Format: ADME, organism-based. More on the design: dose 5 mg/kg, dosed compound name [14C]-apixaban, route oral. An outline of the steps:
(§1)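 [14C]Apixaban (1.0 mg/mL, 20 μCi/mL in 0.5% Tween 80 in Labrafil) given as a single oral gavage of 5 mg/kg (100 μCi/kg) to fasted female SD rats, one rat per time point. Carcasses were frozen in hexane/dry ice and cut into 40 µm sagittal sections for QWBA against [14C]glucose standards. Brain radioactivity is reported as µg eq/g, with LLOQ 0.037 µg eq/g.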

Data set [5] deals with Rattus norvegicus. Put plainly: Biodistribution in male Sprague-Dawley rat bone marrow at 5 mg/kg, po administered as single dose measured after 24 hrs. More on the design: dose 5 mg/kg, dosed compound name [14C]-apixaban, route oral. It is filed as ADME, organism-based. In short, it runs like this:
(§2)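 Fasted male SD rats (225-252 g) each received one oral gavage dose of [14C]apixaban, 5 mg/kg (100 μCi/kg), in 0.5% Tween 80/Labrafil vehicle. One rat was killed per time point, from 0.5 to 168 h. Frozen carcasses were cut into 40 µm sagittal whole-body sections and read by QWBA phosphor imaging against [14C]glucose calibrants. Results are in µg apixaban eq/g; BLQ <0.037 µg eq/g.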

In data set [6] the test system is Pancreas. The data set is described as follows: Biodistribution in female Sprague-Dawley rat pancreas at 5 mg/kg, po administered as single dose measured after 8 hrs. It is filed as ADME, organism-based. On the set-up: dose 5 mg/kg, dosed compound name [14C]-apixaban, route oral. An outline of the steps:
(§3)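 [¹⁴C]Apixaban given by oral gavage at 5 mg/kg (100 μCi/kg) in 0.5% Tween 80 in Labrafil (1.0 mg/mL dosing solution) to rats fasted overnight through 4 h post-dose. One rat per time point; carcass frozen in hexane/dry ice. Quantitative whole-body autoradiography used 40 µm sagittal sections and a phosphor imaging plate calibrated with [¹⁴C]glucose standards (0.001–6.5 μCi/g). Read-out in µg eq apixaban/g; LLOQ 0.037 μg eq/g.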

For another data set, the system named is Liver. Put plainly: Biodistribution in male Sprague-Dawley rat liver at 5 mg/kg, po administered as single dose measured after 72 hrs. It is filed as ADME, organism-based. More on the design: dose 5 mg/kg, dosed compound name [14C]-apixaban, route oral. An outline of the steps: as §2
Data set [7] deals with Rattus norvegicus. The data set is described as follows: Biodistribution in pregnant Sprague-Dawley rat brown fat at 5 mg/kg, po administered as single dose measured after 0.5 hrs. It is filed as ADME, organism-based, Brown adipose tissue. More on the design: dose 5 mg/kg, dosed compound name [14C]-apixaban, route oral.
The subject of data set [8] is Brain. The data set is described as follows: Biodistribution in female Sprague-Dawley rat brain at 5 mg/kg, po administered as single dose measured after 72 hrs. On the set-up: dose 5 mg/kg, dosed compound name [14C]-apixaban, route oral. It is filed as ADME, organism-based. An outline of the steps: as §1
Data set [9] has as its system Blood. Put plainly: Biodistribution in male Sprague-Dawley rat blood at 5 mg/kg, po administered as single dose measured after 0.5 hrs. On the set-up: dose 5 mg/kg, dosed compound name [14C]-apixaban, route oral. Format: ADME, organism-based. An outline of the steps: as §3
The next data set deals with Spleen. The data set is described as follows: Biodistribution in male Sprague-Dawley rat spleen at 5 mg/kg, po administered as single dose measured after 24 hrs. It is filed as ADME, organism-based. On the set-up: dose 5 mg/kg, dosed compound name [14C]-apixaban, route oral. An outline of the steps:
as §2

The next data set deals with Lung. The data set is described as follows: Biodistribution in pregnant Sprague-Dawley rat lung at 5 mg/kg, po administered as single dose measured after 48 hrs. Format: ADME, organism-based. On the set-up: dose 5 mg/kg, dosed compound name [14C]-apixaban, route oral. In short, it runs like this:
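Pregnant SD rats (270-319 g) were fasted overnight and given one oral gavage of 5 mg/kg (100 μCi/kg) in 0.5% Tween 80 in Labrafil. One rat was euthanized per time point (0.5, 1, 4, 8, 24, 48 h) and the carcass frozen. 40 µm sagittal sections were phosphor-imaged against [14C]glucose standards and results reported as µg eq/g; LLOQ 0.037 µg eq/g.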

Data set [10] relates to Brain. Put plainly: Biodistribution in male Sprague-Dawley rat brain at 5 mg/kg, po administered as single dose measured after 0.5 hrs. Format: ADME, organism-based. More on the design: dose 5 mg/kg, dosed compound name [14C]-apixaban, route oral. An outline of the steps: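 Fasted male SD rats were dosed orally by gavage with a single 5 mg/kg (100 μCi/kg) dose of [14C]apixaban, formulated at 1.0 mg/mL and 20 μCi/mL in 0.5% Tween 80/Labrafil. One rat was euthanized per time point and the carcass frozen and sectioned at 40 µm. Brain was quantified by QWBA against [14C]glucose calibration standards, as µg eq/g (LLOQ 0.037 µg eq/g).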

Data set [11] concerns Blood. The data set is described as follows: Biodistribution in female Sprague-Dawley rat blood at 5 mg/kg, po administered as single dose measured after 4 hrs. Format: ADME, organism-based. On the set-up: dose 5 mg/kg, dosed compound name [14C]-apixaban, route oral. In short, it runs like this:
as §3

The test system of the next data set is Muscle tissue. The data set is described as follows: Biodistribution in pregnant Sprague-Dawley rat muscle at 5 mg/kg, po administered as single dose measured after 8 hrs. It is filed as ADME, organism-based. On the set-up: dose 5 mg/kg, dosed compound name [14C]-apixaban, route oral.
Data set [12] has as its system Blood. Put plainly: Cmax in male Sprague-Dawley rat blood at 5 mg/kg, po administered as single dose. Format: ADME, organism-based. On the set-up: dose 5 mg/kg, dosed compound name [14C]-apixaban, route oral. An outline of the steps: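 Fasted male, female or pregnant SD rats received a single oral gavage of 5 mg/kg (100 μCi/kg) in 0.5% Tween 80/Labrafil. One rat was killed per time point, up to 168 h (48 h for pregnant). Blood was collected into K3EDTA. Blood radioactivity came from autoradiogram or LSC data, and Cmax was taken from the concentration-time profile.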

A further data set deals with Plasma. The data set is described as follows: AUC (0 to infinity) in lactating Sprague-Dawley rat plasma at 5 mg/kg, po administered as single dose. On the set-up: time infinity, dose 5 mg/kg, dosed compound name [14C]-apixaban, route oral. It is filed as ADME, organism-based. An outline of the steps:
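Fasted lactating SD rats received 5 mg/kg [14C]apixaban orally (formulation 5.0 mg/mL, 20 μCi/mL). Oxytocin was injected subcutaneously 15 min before collection, and 1 mL milk was taken under anesthesia by milking machine. Sampling was predose and at 0.5–24 h, 3 rats per time point. Plasma was obtained at 1300g for 10 min. Duplicate 50–100 µL aliquots were counted by LSC for 10 min. AUC was calculated in WinNonlin.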

Data set [13] deals with Brain. The data set is described as follows: Biodistribution in male Sprague-Dawley rat brain at 5 mg/kg, po administered as single dose measured after 24 hrs. Format: ADME, organism-based. On the set-up: dose 5 mg/kg, dosed compound name [14C]-apixaban, route oral.
The test system of data set [14] is Rattus norvegicus. The data set is described as follows: Biodistribution in pregnant Sprague-Dawley rat salivary gland at 5 mg/kg, po administered as single dose measured after 8 hrs. It is filed as ADME, organism-based. On the set-up: dose 5 mg/kg, dosed compound name [14C]-apixaban, route oral.
Data set [15] deals with Pancreas. The data set is described as follows: Biodistribution in female Sprague-Dawley rat pancreas at 5 mg/kg, po administered as single dose measured after 24 hrs. Format: ADME, organism-based. On the set-up: dose 5 mg/kg, dosed compound name [14C]-apixaban, route oral. In short, it runs like this:
(§4)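 Quantitative whole-body autoradiography was run after a single 5 mg/kg (100 μCi/kg) oral gavage to fasted female or pregnant SD rats, one rat per time point. Carcasses were frozen in hexane/dry ice, and 40 µm sagittal sections were dried at −20°C for at least 48 h. Sections were exposed to a phosphor plate alongside [14C]glucose standards (0.001–6.5 µCi/g). Results are µg eq/g, with LLOQ 0.037 µg eq/g.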

For data set [16], the system named is Rattus norvegicus. The data set is described as follows: Biodistribution in fetal brain of pregnant Sprague-Dawley rat at 5 mg/kg, po administered as single dose measured after 48 hrs. Format: ADME, organism-based. More on the design: dose 5 mg/kg, dosed compound name [14C]-apixaban, route oral. In short, it runs like this: as §4
The nature of data set [17]: Drug level in lactating Sprague-Dawley rat milk at 5 mg/kg, po administered as single dose after 0 to 24 hrs. It is filed as ADME, organism-based. More on the design: dose 5 mg/kg, dosed compound name [14C]-apixaban, route oral.

`COc1ccc(-n2nc(C(N)=O)c3c2C(=O)N(c2ccc(N4CCCC[14C]4=O)cc2)CC3)cc1`: the Compound recovery in data set [1] was more than 96%. Also, the Radiolabel recovery with Brain [2] was less than 0.037 ugequiv/g; in the data set with Rattus norvegicus [3], 0.81 ugequiv/g; in the data set on Brain [4], less than 0.037 ugequiv/g; with Rattus norvegicus [5] it was “Not sampled as not visualised in autoradiograph”; in the data set on Pancreas [6] it was 0.19 ugequiv/g; with Liver, “Not detected assumed BLQ”. The Radiolabel recovery in the data set on Rattus norvegicus [7] is listed as 1.08 ugequiv/g; in the data set on Brain [8], less than 0.037 ugequiv/g; in the data set with Blood [9], 0.42 ugequiv/g; with Spleen, “Not detected assumed BLQ”; with Lung it was “Not detected assumed BLQ”; with Brain [10], 0.05 ugequiv/g. For the same compound, the Radiolabel recovery in the data set on Blood [11] was 0.35 ugequiv/g; with Muscle tissue, 0.05 ugequiv/g; in the data set with Brain [13] it was less than 0.037 ugequiv/g; in the data set with Rattus norvegicus [14], 0.08 ugequiv/g; with Pancreas [15] it was “Not detected assumed BLQ”; with Rattus norvegicus [16] it was “Not detected assumed BLQ”. Moreover, the Radiolabel recovery in data set [17] amounted to 4.6 µg/mL. The Cmax with Blood [12] was found to be 1180 ngequiv/g. Also, the AUC in the data set on Plasma is on record as 3470 ngequiv.hr/g.
